Measured values pooled from the literature.
Target: Myosin light chain kinase (MYLK3, Homo sapiens, UniProt Q32MK0)
One construct used (Q32MK0 1-819): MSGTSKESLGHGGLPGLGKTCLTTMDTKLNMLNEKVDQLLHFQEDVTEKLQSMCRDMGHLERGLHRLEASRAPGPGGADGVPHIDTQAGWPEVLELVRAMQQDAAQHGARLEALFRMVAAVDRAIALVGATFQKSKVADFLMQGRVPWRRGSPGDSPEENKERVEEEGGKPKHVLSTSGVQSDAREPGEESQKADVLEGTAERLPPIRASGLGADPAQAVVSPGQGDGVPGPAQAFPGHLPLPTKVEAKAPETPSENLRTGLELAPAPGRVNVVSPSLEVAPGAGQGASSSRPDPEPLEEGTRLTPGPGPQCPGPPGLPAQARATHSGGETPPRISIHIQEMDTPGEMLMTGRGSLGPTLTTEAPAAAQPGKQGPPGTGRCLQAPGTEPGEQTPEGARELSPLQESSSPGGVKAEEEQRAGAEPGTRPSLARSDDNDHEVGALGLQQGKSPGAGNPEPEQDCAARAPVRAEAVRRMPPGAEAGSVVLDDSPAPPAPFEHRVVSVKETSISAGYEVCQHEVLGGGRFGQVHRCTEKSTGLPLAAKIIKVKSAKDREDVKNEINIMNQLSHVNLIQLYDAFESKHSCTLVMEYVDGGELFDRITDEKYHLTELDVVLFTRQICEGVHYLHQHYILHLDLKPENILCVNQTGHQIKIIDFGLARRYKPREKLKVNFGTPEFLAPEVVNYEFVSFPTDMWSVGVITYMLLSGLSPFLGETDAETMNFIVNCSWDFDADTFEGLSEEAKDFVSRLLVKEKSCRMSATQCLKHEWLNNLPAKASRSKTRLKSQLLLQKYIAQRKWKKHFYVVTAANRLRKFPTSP

| SMILES | effect on | mode | method | tested at | endpoint | value |
| --- | --- | --- | --- | --- | --- | --- |
| COc1ncccc1-c1cnn2ccc(N3CCN(C(=O)OC(C)C)CC3)nc12 | binding | – | competition with immobilised ligand | 1 µM | remaining binding | 100% |
| Cn1cc(-c2cccc(N3CCc4c(sc5c4CC(C)(C)C5)C3=O)c2CO)cc(Nc2ccncn2)c1=O | enzyme activity | inhibitor | – | 1 µM | inhibition | -8% |
| N#CC1(c2ccccn2)CCN(Cc2cc(C(=O)O)c(=O)n3ccccc23)CC1 | cell-free assay | – | competition with immobilised ligand | 1 µM | remaining binding | 87% |
| Nc1ncc(-c2nc(N3CCOCC3)nc(N3CCOCC3)n2)c(C(F)F)n1 | binding | – | competition with immobilised ligand | 10 µM | remaining binding | 84% |
| Cc1nn(C)cc1-c1nc2c(N3CCN(Cc4ccc(Cl)cc4)CC3)c(Cl)cnc2[nH]1 | binding | – | competition with immobilised ligand | 1 µM | remaining binding | 100% |
| Cn1cncc1[C@](O)(COc1ccc(C#N)cc1-c1ccc(OC(F)(F)F)cc1)c1ccc(C#N)cc1 | cell-free assay | – | competition with immobilised ligand | 1 µM | remaining binding | 100% |
| Cn1cc(-c2cc(F)cc(N3CCn4c(cc5c4CCCC5)C3=O)c2CO)cc(Nc2ccc(N3CCN(C4COC4)CC3)cn2)c1=O | enzyme activity | inhibitor | – | 0.1 µM | inhibition | -5% |
| COc1cc(Nc2ncc(F)c(Nc3ccc4c(n3)NC(=O)C(C)(C)O4)n2)cc(OC)c1OC | binding | – | competition with immobilised ligand | 10 µM | inhibition | 30% |
